How the values were obtained:
[1] = target: T1, ATP-dependent translocase ABCB1 (Homo sapiens, UniProt P08183); test: Stimulation of ATPase activity of ABCB1 (unknown origin) expressed in High Five insect cell membrane assessed as ATP hydrolysis at 0.5 to 2.5 uM relative to control
[2] = Cytotoxicity against human HEK293 cells overexpressing human ABCB1 assessed as cell survival at 10 uM by MTT assay; type: ADME, cell-based; conditions: HEK293 cells that overexpress human ABCB1, read-out: Activity
Summary of the method: (§1)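 Cells seeded at 5000–6000 per well in triplicate, attached 24 h at 37 °C, 5% CO2, then exposed to compound for 72 h. MTT (4 mg/mL) added for 4 h, formazan dissolved in DMSO, absorbance read at 570 nm. Four independent experiments. HEK/ABCB1 and HEK293 kept in DMEM with G418 (2 mg/mL). All lines drug-free for over 2 weeks beforehand.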

[3] = target: T1, ATP-dependent translocase ABCB1; test: Reversal of Pgp-1-mediated multidrug resistance in human HEK293 cells assessed as potentiation of paclitaxel cytotoxicity at 3 uM treated for 2 hrs prior to paclitaxel challenge measured after 72 hrs by MTT assay relative to paclitaxel alone-treated control; type: cell-based; conditions: hek293, 72 h
Summary of the method: (§2)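 MTT reversal assay. Cells seeded 5000–6000/well and attached 24 h; modulator added 2 h before graded paclitaxel; 72 h at 37 °C; MTT 4 h, DMSO solubilisation, A570. Paclitaxel IC50 taken from killing curves. Fold-resistance = paclitaxel IC50 (± modulator) ÷ paclitaxel IC50 in parental SW620 or HEK293. Four independent experiments in triplicate, mean ± SEM. Cells drug-free >2 weeks beforehand.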

[4] = target: T1, ATP-dependent translocase ABCB1; test: Displacement of […] from ABCB1 (unknown origin) expressed in High Five insect cell membrane at >5 uM preincubated for 10 mins by autoradiography
Summary of the method: (§3)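 Compound 0–20 μM, 10 min at 37 °C. Then [125I]-IAAP (2200 Ci/mmol; 4–6 nM) added for 5 min under minimal light. UV 365 nm for 10 min, labeling read by autoradiography. Two independent experiments; curve fitted by one-phase decay.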

[5] = target: T1, ATP-dependent translocase ABCB1; test: Reversal of Pgp-1-mediated multidrug resistance in human HEK293 cells overexpressing human ABCB1 assessed as potentiation of paclitaxel cytotoxicity at 3 uM treated for 2 hrs prior to paclitaxel challenge measured after 72 hrs by MTT assay relative to paclitaxel alone-treated control; type: cell-based; conditions: hek293, 72 h; summary of the method: as §2
[6] = target: T1, ATP-dependent translocase ABCB1; test: Reversal of Pgp-1-mediated multidrug resistance in human HEK293 cells overexpressing human ABCB1 assessed as potentiation of paclitaxel cytotoxicity at 10 uM treated for 2 hrs prior to paclitaxel challenge measured after 72 hrs by MTT assay relative to paclitaxel alone-treated control; type: cell-based; conditions: hek293, 72 h
Summary of the method: (§4)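 Cells seeded at 5000–6000/well, attached 24 h at 37 °C, 5% CO2, then preincubated 2 h ± reversal agent before paclitaxel dilutions; after 72 h, MTT (4 mg/mL) 4 h, formazan dissolved in DMSO, absorbance 570 nm. Paclitaxel IC50 from killing curves; fold-resistance = IC50 divided by parental paclitaxel IC50. Four independent experiments in triplicate. HEK lines kept with G418 (2 mg/mL).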

[7] = target: T1, ATP-dependent translocase ABCB1; test: Reversal of Pgp-1-mediated multidrug resistance in human SW620/Ad300 cells overexpressing ABCB1 assessed as potentiation of paclitaxel cytotoxicity at 1 uM treated for 2 hrs prior to paclitaxel challenge measured after 72 hrs by MTT assay relative to paclitaxel alone-treated control; type: cell-based; conditions: sw-620, 72 h; summary of the method: as §2
[8] = target: T1, ATP-dependent translocase ABCB1; test: Reversal of Pgp-1-mediated multidrug resistance in human HEK293 cells assessed as potentiation of paclitaxel cytotoxicity at 1 uM treated for 2 hrs prior to paclitaxel challenge measured after 72 hrs by MTT assay relative to paclitaxel alone-treated control; type: cell-based; conditions: hek293, 72 h; summary of the method: as §2
[9] = target: T1, ATP-dependent translocase ABCB1; test: Reversal of Pgp-1-mediated multidrug resistance in human SW620/Ad300 cells overexpressing ABCB1 assessed as potentiation of paclitaxel cytotoxicity at 3 uM treated for 2 hrs prior to paclitaxel challenge measured after 72 hrs by MTT assay relative to paclitaxel alone-treated control; type: cell-based; conditions: sw-620, 72 h; summary of the method: as §2
[10] = target: T1, ATP-dependent translocase ABCB1; test: Reversal of Pgp-1-mediated multidrug resistance in human SW620/Ad300 cells overexpressing ABCB1 assessed as potentiation of paclitaxel cytotoxicity at 10 uM treated for 2 hrs prior to paclitaxel challenge measured after 72 hrs by MTT assay relative to paclitaxel alone-treated control; type: cell-based; conditions: sw-620, 72 h; summary of the method: as §4
[11] = target: T1, ATP-dependent translocase ABCB1; test: Reversal of Pgp-1-mediated multidrug resistance in human SW620 cells assessed as potentiation of paclitaxel cytotoxicity at 3 uM treated for 2 hrs prior to paclitaxel challenge measured after 72 hrs by MTT assay relative to paclitaxel alone-treated control; type: cell-based; conditions: sw-620, 72 h; summary of the method: as §2
[12] = Cytotoxicity against human SW620 cells assessed as cell survival at 10 uM by MTT assay; type: cell-based, SW-620; conditions: read-out: Activity; summary of the method: as §1
[13] = target: T1, ATP-dependent translocase ABCB1; test: Displacement of […] from ABCB1 (unknown origin) expressed in High Five insect cell membrane preincubated for 10 mins by autoradiography; summary of the method: as §3
[14] = Retardation factor of the compound using EtOAc-n-hexane at ratio of 3:2 by thin layer chromatography; type: physicochemical
[15] = Cytotoxicity against human HEK293 cells assessed as cell survival at 10 uM by MTT assay; type: cell-based; conditions: read-out: Activity; summary of the method: as §1
[16] = target: T1, ATP-dependent translocase ABCB1; test: Reversal of Pgp-1-mediated multidrug resistance in human HEK293 cells assessed as potentiation of paclitaxel cytotoxicity at 10 uM treated for 2 hrs prior to paclitaxel challenge measured after 72 hrs by MTT assay relative to paclitaxel alone-treated control; type: cell-based; conditions: hek293, 72 h; summary of the method: as §4
[17] = target: T1, ATP-dependent translocase ABCB1; test: Stimulation of ATPase activity of ABCB1 (unknown origin) expressed in High Five insect cell membrane assessed as ATP hydrolysis at >2.5 uM relative to control
[18] = target: T1, ATP-dependent translocase ABCB1; test: Reversal of Pgp-1-mediated multidrug resistance in human SW620 cells assessed as potentiation of paclitaxel cytotoxicity at 1 uM treated for 2 hrs prior to paclitaxel challenge measured after 72 hrs by MTT assay relative to paclitaxel alone-treated control; type: cell-based; conditions: sw-620, 72 h; summary of the method: as §2
[19] = target: T1, ATP-dependent translocase ABCB1; test: Reversal of Pgp-1-mediated multidrug resistance in human SW620 cells assessed as potentiation of paclitaxel cytotoxicity at 10 uM treated for 2 hrs prior to paclitaxel challenge measured after 72 hrs by MTT assay relative to paclitaxel alone-treated control; type: cell-based; conditions: sw-620, 72 h; summary of the method: as §4
[20] = target: T1, ATP-dependent translocase ABCB1; test: Inhibition of human wild type P-gp expressed in BacMam virus infected human HeLa cells assessed as calcein-AM accumulation after 10 mins by flow cytometry; type: cell-based
Summary of the method: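 HeLa cells transduced with BacMam WT-P-gp (10–15 particles/cell); 10 mM butyric acid added after 3–4 h, grown overnight at 37 °C. Trypsinized cells exposed to compound, then 0.5 μM calcein-AM for 10 min at 37 °C in the dark. […] Two independent experiments in triplicate, ± SD.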

[21] = target: T1, ATP-dependent translocase ABCB1; test: Stimulation of ATPase activity of ABCB1 (unknown origin) expressed in High Five insect cell membrane assessed as ATP hydrolysis
Summary of the method: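 Vanadate-sensitive ATPase of P-gp in crude High Five membranes (10 μg protein/100 μL). Compound 0–10 μM, with and without 0.3 mM sodium orthovanadate, in ATPase assay buffer. […] Three independent experiments in duplicate, mean ± SEM.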

[22] = Cytotoxicity against human SW620/Ad300 cells overexpressing ABCB1 assessed as cell survival at 10 uM by MTT assay; type: ADME, cell-based, SW-620; conditions: SW620/Ad300 cells that overexpress ABCB1, read-out: Activity; summary of the method: as §1
[23] = target: T1, ATP-dependent translocase ABCB1; test: Reversal of Pgp-1-mediated multidrug resistance in human HEK293 cells overexpressing human ABCB1 assessed as potentiation of paclitaxel cytotoxicity at 1 uM treated for 2 hrs prior to paclitaxel challenge measured after 72 hrs by MTT assay relative to paclitaxel alone-treated control; type: cell-based; conditions: hek293, 72 h; summary of the method: as §2
[24] = Retention time of the compound by HPLC analysis; type: physicochemical
Summary of the method: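 Reverse-phase C18 HPLC, isocratic acetonitrile/water 60:40, 1.0 mL/min, UV 254 nm; purity from major-peak area.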

T1 sequence (P08183 whole entry): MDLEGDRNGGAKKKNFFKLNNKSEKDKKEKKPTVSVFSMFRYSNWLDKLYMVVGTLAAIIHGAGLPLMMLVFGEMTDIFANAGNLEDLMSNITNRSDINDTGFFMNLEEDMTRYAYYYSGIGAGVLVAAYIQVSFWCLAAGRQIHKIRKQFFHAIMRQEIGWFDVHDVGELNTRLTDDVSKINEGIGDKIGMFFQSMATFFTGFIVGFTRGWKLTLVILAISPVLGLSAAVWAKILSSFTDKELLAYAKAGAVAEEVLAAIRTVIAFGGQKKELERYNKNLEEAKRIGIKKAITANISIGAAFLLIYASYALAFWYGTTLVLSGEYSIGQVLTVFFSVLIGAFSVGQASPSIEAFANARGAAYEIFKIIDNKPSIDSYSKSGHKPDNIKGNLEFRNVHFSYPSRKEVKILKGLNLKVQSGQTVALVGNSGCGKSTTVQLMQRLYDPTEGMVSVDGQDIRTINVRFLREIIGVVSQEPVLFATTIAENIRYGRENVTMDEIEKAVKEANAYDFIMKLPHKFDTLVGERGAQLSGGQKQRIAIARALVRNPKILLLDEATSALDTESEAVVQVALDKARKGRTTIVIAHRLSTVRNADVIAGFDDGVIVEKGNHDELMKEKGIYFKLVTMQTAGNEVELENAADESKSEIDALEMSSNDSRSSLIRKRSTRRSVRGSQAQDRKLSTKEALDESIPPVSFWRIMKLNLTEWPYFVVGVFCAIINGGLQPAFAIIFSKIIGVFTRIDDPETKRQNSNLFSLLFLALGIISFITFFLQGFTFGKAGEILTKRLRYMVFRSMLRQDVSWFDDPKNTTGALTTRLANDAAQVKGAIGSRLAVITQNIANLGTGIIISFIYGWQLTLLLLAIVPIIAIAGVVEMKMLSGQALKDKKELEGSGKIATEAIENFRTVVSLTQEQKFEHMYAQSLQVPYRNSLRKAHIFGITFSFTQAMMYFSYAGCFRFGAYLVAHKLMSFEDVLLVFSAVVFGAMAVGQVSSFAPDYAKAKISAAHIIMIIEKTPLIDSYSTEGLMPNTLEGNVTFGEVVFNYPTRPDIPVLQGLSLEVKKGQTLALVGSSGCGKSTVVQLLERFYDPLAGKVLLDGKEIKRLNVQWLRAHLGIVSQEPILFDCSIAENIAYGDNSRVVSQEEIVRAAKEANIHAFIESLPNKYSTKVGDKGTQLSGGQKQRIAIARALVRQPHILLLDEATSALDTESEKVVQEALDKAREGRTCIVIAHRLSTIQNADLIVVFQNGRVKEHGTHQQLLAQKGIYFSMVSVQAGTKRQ

**Q.** Which Ratio [1] does the source give for `COc1cc(C(=O)N[C@H](c2nc(C(=O)Nc3ccccc3C(=O)c3ccccc3)cs2)C(C)C)cc(OC)c1OC` here?
**A.** The Ratio was 2.

**Q.** What about the viability at 10 µM [2] of the same molecule?
**A.** The viability at 10 µM was > 85%.

**Q.** And the Ratio [3]?
**A.** The Ratio was 1.

**Q.** What about the IC50 [4] of the same molecule?
**A.** The IC50 was 720 nM.

**Q.** And the “inhibition (INH)” value ([4]; human)?
**A.** The value was 90%.

**Q.** And the Ratio [5]?
**A.** Its Ratio is 3.1.

**Q.** And the Ratio [6]?
**A.** The Ratio was 2.

**Q.** What about the Ratio [7] of the same molecule?
**A.** The Ratio was 31.

**Q.** What about the Ratio [8] of the same molecule?
**A.** The Ratio was 1.

**Q.** And the Ratio [9]?
**A.** The Ratio was 8.5.

**Q.** What about the Ratio [10] of the same molecule?
**A.** The Ratio was 1.8.

**Q.** What about the Ratio [11] of the same molecule?
**A.** The Ratio was 1.

**Q.** What about the viability at 10 µM [12] of the same molecule?
**A.** The viability at 10 µM was > 85%.

**Q.** And the “inhibition (INH)” value [13]?
**A.** Its value is “Dose-dependent effect”.

**Q.** And the Rf [14]?
**A.** Its Rf is 0.45.

**Q.** And the viability at 10 µM [15]?
**A.** The viability at 10 µM was > 85%.

**Q.** And the Ratio [16]?
**A.** Its Ratio is 1.

**Q.** What about the Ratio [17] of the same molecule?
**A.** The Ratio was 1.8.

**Q.** What about the Ratio [18] of the same molecule?
**A.** Its Ratio is 1.2.

**Q.** And the Ratio [19]?
**A.** The Ratio was 1.

**Q.** And the IC50 [20]?
**A.** The IC50 was 1000 nM.

**Q.** What about the “inhibition (INH)” value ([20]; human, hela, 10 min) of the same molecule?
**A.** The value was “Dose-dependent effect”.

**Q.** What about the EC50 [21] of the same molecule?
**A.** Its EC50 is 27 nM.

**Q.** What about the Activity ([21]; human) of the same molecule?
**A.** Its Activity is “Dose-dependent effect”.

**Q.** And the viability at 10 µM [22]?
**A.** The viability at 10 µM was > 85%.

**Q.** What about the Ratio [23] of the same molecule?
**A.** The Ratio was 12.9.

**Q.** And the Retention_time [24]?
**A.** Its Retention_time is 9.4 min.

Reference: ChEMBL document CHEMBL3259707, “Design and synthesis of human ABCB1 (P-glycoprotein) inhibitors by peptide coupling of diverse chemical scaffolds on carboxyl and amino termini of (S)-valine-derived thiazole amino acid” (J Med Chem, 2014)
